Laboratory results from ChEMBL document CHEMBL1138087, “Synthesis and evaluation of N-aryl pyrrolidinones as novel anti-HIV-1 agents. Part 1” (Bioorg Med Chem Lett, 2006).

Key:
[1] = biological target: Human immunodeficiency virus type 1 reverse transcriptase (Human immunodeficiency virus 1, UniProt Q72547); experiment: Inhibition of HIV1 reverse transcriptase
[2] = system: Human immunodeficiency virus 1; experiment: Antiviral activity against wild type HIV1 virus; type: functional, organism-based
How it was run: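 HEK 293T cells grown in DMEM with 10% FBS and Pen/Strep/Glutamine. Seeded at 700 cells/well, cultured 24 h at 37 °C under 5% CO₂. Serially diluted compound in DMSO added, then 1 h at 37 °C. HIV reporter virus added at MOI about 1.0, cells cultured a further 48 h at 37 °C. Luciferase read-out with Bright-Glo reagent.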

HEK293 = experiment: Cytotoxicity against HEK293T cells; type: functional; conditions: Homo sapiens
How it was run: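 293T cells seeded at 700 cells/well and cultured 24 h at 37 °C under 5% CO₂. Serially diluted compound in DMSO added to uninfected cells, then a further 48 h at 37 °C. Viability read by fluorescence after Alamar Blue (diluted 1:1 in DMEM) and 4 h at room temperature.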

[3] = system: Human immunodeficiency virus 1; experiment: Selectivity for wild type HIV1 virus over HIV1 K103N mutant; type: functional
[4] = system: Human immunodeficiency virus 1; experiment: Selectivity for wild type HIV1 virus over HIV1 Y181C mutant; type: functional
[5] = system: Human immunodeficiency virus 1; experiment: Selectivity for wild type HIV1 virus over HIV1 L100I mutant; type: functional
[6] = system: Human immunodeficiency virus 1; experiment: Selectivity for wild type HIV1 virus over HIV1 K103N/L100I mutant; type: functional
[7] = system: Human immunodeficiency virus 1; experiment: Antiviral activity against HIV1 K103N mutant; type: functional, organism-based
How it was run: (§1)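 HEK 293T cells grown in DMEM with 10% FBS and Pen/Strep/Glutamine. Cells seeded at 700 cells/well and cultured 24 h at 37 °C under 5% CO₂. Compounds serially diluted in DMSO were added and incubated 1 h at 37 °C. Cells were then infected with HIV reporter virus at MOI ~1.0 and cultured a further 48 h at 37 °C. Read-out was luciferase activity (Bright-Glo).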

[8] = system: Human immunodeficiency virus 1; experiment: Antiviral activity against HIV1 Y181C mutant; type: functional, organism-based; how it was run: as §1
[9] = system: Human immunodeficiency virus 1; experiment: Antiviral activity against HIV1 L100I mutant; type: functional, organism-based; how it was run: as §1
[10] = system: Human immunodeficiency virus 1; experiment: Antiviral activity against HIV1 K103N/L100I mutant; type: functional, organism-based; how it was run: as §1

Row | Compound | IC50 [1] [nM] | EC50 [2] [nM] | CC50 (HEK293) [nM] | Selectivity ratio [3] | Selectivity ratio [4] | Selectivity ratio [5] | Selectivity ratio [6] | EC50 [7] [nM] | EC50 [8] [nM] | EC50 [9] [nM] | EC50 [10] [nM]
1 | COc1ccc([C@H]2CC(=O)N(c3cccc(N)c3)C2)cc1OC1CCCC1 | 2000 | 125 | > 10000 |  |  |  |  |  |  |  | 
2 | COc1ccc([C@H]2CC(=O)N(c3cccc(NS(=O)(=O)c4ccccc4Cl)c3)C2)cc1OC1CCCC1 |  | 42 | > 10000 | 4 | 13 | 0.45 | 0.67 | 170 | 557 | 19 | 28
3 | COc1ccc([C@H]2CC(=O)N(c3cccc(NS(=O)(=O)c4ccccc4C)c3)C2)cc1OC1CCCC1 |  | 24 | > 10000 | 4.9 | 10 | 0.42 | 0.7 | 117 | 246 | 10 | 17
4 | COc1ccc([C@H]2CC(=O)N(c3cccc(NS(=O)(=O)c4cccc(F)c4)c3)C2)cc1OC1CCCC1 |  | 43 | > 10000 | 6 | 16 | 0.46 | 0.6 | 261 | 684 | 20 | 26
5 | COc1ccc([C@H]2CC(=O)N(c3cccc(NS(=O)(=O)c4c(F)cccc4F)c3)C2)cc1OC1CCCC1 |  | 48 | > 10000 | 9.4 | 27 | 1.4 | 1 | 451 | 1300 | 68 | 52
6 | COc1ccc([C@H]2CC(=O)N(c3cccc(NS(=O)(=O)c4cccc(Cl)c4)c3)C2)cc1OC1CCCC1 |  | 25 | > 10000 | 27 | 93 | 1.6 | 2.2 | 689 | 2320 | 40 | 56
7 | COc1ccc([C@H]2CC(=O)N(c3cccc(NS(=O)(=O)c4cccc(Cl)c4C)c3)C2)cc1OC1CCCC1 |  | 20 | > 10000 | 8.1 | 19 | 0.4 | 0.5 | 162 | 389 | 8 | 10
